From ChEMBL document CHEMBL4477178, “Biflorin, Isolated from the Flower Buds of Syzygium aromaticum L., Suppresses LPS-Induced Inflammatory Mediators via STAT1 Inactivation in Macrophages and Protects Mice from Endotoxin Shock” (J Nat Prod, 2016)
Calls of active or inactive are those of the source. The calls are words filed in the database; no cut-off is given here.

What was measured:
RAW264.7 [1] = assay: Cytotoxicity against mouse RAW264.7 cells assessed as cell viability at 60 uM after 24 hrs by MTT assay in presence of LPS; assay type: cell-based; details: raw264.7, 24 h
Summary of the method: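 RAW 264.7 seeded at 1 × 10^5 cells/mL, grown overnight, exposed 24 h with or without LPS; MTT (5 mg/mL stock in PBS) added 4 h at 37 °C, formazan dissolved in DMSO, absorbance at 540 nm.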

RAW264.7 [2] = assay: Antiinflammatory activity in mouse RAW264.7 cells assessed as inhibition of LPS-induced iNOS promoter activity at 60 uM preincubated for 1 hr followed by LPS challenge for 6 to 12 hrs by reporter gene assay; assay type: functional, cell-based
Summary of the method: (§1)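 RAW 264.7 transiently cotransfected with promoter-luciferase construct (pGL3-iNOS, pGL3-COX-2 or pTNF-α-luc) plus phRL-TK internal control; 6 h after transfection pretreated 1 h with 60 μM, then LPS 10 ng/mL for 6 or 12 h. Cells washed in cold PBS, lysed, luciferase read. Mean ± SD, three independent experiments.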

RAW264.7 [3] = assay: Antiinflammatory activity in mouse RAW264.7 cells assessed as inhibition of LPS-induced COX-2 promoter activity at 60 uM preincubated for 1 hr followed by LPS challenge for 6 to 12 hrs by reporter gene assay; assay type: functional, cell-based; summary of the method: as §1
Peritoneal macrophage = assay: Antiinflammatory activity in C57BL/6 mouse peritoneal macrophages assessed as inhibition of LPS-induced IL-6 production at 60 uM preincubated for 1 hr followed by LPS challenge for 48 hrs by ELISA method; assay type: functional; details: C57BL/6, Peritoneal macrophage
[4] = biological target: Transcription factor Jun (Mus musculus) (UniProt P05627); assay: Inhibition of LPS-induced AP-1 activity in mouse RAW264.7 cells at 15 to 60 uM preincubated for 1 hr followed by LPS challenge for 12 hrs by luciferase reporter gene assay; assay type: cell-based
Chain of Transcription factor Jun (Mus musculus) (P05627 whole entry): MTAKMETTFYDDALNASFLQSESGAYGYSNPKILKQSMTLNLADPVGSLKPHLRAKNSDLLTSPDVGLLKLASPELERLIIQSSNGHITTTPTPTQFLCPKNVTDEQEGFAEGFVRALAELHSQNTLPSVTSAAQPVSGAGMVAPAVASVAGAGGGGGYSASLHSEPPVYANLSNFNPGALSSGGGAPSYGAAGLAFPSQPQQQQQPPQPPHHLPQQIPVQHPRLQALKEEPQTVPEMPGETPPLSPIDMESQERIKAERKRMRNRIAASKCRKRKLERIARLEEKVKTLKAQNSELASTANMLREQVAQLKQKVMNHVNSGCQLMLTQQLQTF

[5] = biological target: T1, Signal transducer and activator of transcription 1 (Mus musculus) (UniProt P42225); assay: Inhibition of LPS-induced STAT1 phosphorylation at S727 in mouse RAW264.7 cells at 15 to 60 uM preincubated for 1 hr followed by LPS challenge for 15 mins by Western blot analysis; assay type: cell-based
T1 sequence (whole entry): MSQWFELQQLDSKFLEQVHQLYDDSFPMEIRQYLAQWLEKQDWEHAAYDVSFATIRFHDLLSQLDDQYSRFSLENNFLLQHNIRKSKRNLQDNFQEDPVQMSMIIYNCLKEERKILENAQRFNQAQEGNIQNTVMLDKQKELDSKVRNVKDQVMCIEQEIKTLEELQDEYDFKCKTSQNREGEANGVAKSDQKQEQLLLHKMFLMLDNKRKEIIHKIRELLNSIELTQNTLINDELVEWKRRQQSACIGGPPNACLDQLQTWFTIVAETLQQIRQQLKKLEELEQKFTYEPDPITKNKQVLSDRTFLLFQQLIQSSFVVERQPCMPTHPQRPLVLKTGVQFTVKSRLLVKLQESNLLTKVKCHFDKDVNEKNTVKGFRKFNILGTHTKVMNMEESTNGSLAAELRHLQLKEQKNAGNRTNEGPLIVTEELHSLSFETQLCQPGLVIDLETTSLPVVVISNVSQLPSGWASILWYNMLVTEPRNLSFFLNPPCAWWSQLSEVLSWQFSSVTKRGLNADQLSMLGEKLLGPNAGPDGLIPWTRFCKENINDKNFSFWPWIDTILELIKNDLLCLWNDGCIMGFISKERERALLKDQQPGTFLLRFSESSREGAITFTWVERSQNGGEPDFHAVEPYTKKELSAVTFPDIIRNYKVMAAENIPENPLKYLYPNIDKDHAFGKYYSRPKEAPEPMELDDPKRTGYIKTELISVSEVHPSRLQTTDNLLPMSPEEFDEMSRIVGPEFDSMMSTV
Summary of the method: (§2)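 RAW 264.7 pretreated 1 h at 15, 30 or 60 μM, then LPS 10 ng/mL: 120 min for p-STAT1 Y701, 15 min for p-STAT1 S727, 120 min for p-STAT3 Y705. Western blot with phospho-specific and total STAT1/STAT3 antibodies, β-actin control; three independent experiments.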

[6] = biological target: Signal transducer and activator of transcription 3 (Mus musculus) (UniProt P42227); assay: Inhibition of LPS-induced STAT3 phosphorylation at Y705 in mouse RAW264.7 cells at 15 to 60 uM preincubated for 1 hr followed by LPS challenge for 120 mins by Western blot analysis; assay type: cell-based; summary of the method: as §2
Chain of Signal transducer and activator of transcription 3 (Mus musculus) (P42227 whole entry): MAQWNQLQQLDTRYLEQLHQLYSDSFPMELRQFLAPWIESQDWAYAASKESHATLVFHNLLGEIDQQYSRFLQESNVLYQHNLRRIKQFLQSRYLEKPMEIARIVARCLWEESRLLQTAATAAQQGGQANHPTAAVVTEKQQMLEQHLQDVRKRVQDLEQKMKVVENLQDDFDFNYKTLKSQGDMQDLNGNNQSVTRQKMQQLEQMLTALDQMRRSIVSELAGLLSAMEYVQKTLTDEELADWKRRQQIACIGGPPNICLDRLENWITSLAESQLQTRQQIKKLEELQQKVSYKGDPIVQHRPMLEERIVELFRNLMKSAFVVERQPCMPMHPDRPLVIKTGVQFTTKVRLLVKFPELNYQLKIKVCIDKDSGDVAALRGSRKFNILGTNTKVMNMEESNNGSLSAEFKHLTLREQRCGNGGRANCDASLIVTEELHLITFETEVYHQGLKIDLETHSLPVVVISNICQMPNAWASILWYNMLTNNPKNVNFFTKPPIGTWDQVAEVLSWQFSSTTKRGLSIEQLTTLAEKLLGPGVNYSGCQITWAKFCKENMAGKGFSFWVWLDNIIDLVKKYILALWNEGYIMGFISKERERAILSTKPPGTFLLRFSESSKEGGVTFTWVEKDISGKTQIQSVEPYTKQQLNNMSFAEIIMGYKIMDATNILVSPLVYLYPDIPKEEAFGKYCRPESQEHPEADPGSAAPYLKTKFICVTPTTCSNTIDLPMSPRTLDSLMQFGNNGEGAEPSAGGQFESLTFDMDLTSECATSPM

[7] = biological target: T1, Signal transducer and activator of transcription 1 (Mus musculus); assay: Inhibition of LPS-induced STAT1 phosphorylation at Y701 in C57BL/6 mouse peritoneal macrophages at 15 to 60 uM preincubated for 1 hr followed by LPS challenge for 120 mins by Western blot analysis
Summary of the method: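 Thioglycolate-elicited C57BL/6 peritoneal macrophages pretreated 1 h at 15, 30 or 60 μM, then LPS 10 μg/mL: 120 min for p-STAT1 Y701, 30 min for p-STAT1 S727, 60 min for p-STAT3 Y705. Western blot with phospho-specific and total STAT antibodies, β-actin control; three independent experiments.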

Mus musculus = assay: Inhibition of LPS-induced iNOS mRNA expression in C57BL/6 mouse liver at 10 mg/kg, ip pretreated for 1 hr followed by LPS challenge for 6 hrs by qRT-PCR method; assay type: functional, organism-based
Summary of the method: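 Male C57BL/6 mice given 10 mg/kg i.p. or vehicle 1 h before LPS (Salmonella enterica, 25 mg/kg i.p.); liver collected 6 h after LPS, frozen at −80 °C. Liver mRNA by SYBR qRT-PCR normalized to β-actin; protein by Western blot for p-STAT1 (Y701, S727). Eight mice per group; mean ± SD.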

Rattus norvegicus [8] = assay: Antiinflammatory activity in Sprague-Dawley rat assessed as reduction in carrageenan induced paw edema at 10 mg/kg, ip administered 1 hr before carrageenan challenge measured at 3 hrs post challenge relative to control; assay type: functional
Summary of the method: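 SD rats given compound i.p. (5, 10 or 15 mg/kg) 1 h before subplantar injection of 1% carrageenan in saline (0.1 mL) into the right hind paw. Paw volume measured by plethysmometer at 1, 3 and 5 h. Edema compared with the carrageenan-only group; seven rats per group.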

Rattus norvegicus [9] = assay: Antiinflammatory activity in Sprague-Dawley rat assessed as inhibition of croton oil-induced ear edema at 5 mg/kg, ip administered 1 hr before croton oil challenge measured after 3 hrs post challenge relative to control; assay type: functional
Summary of the method: (§3)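 Male SD rats given compound i.p. (5, 10 or 15 mg/kg) 1 h before topical croton oil (5% in 100 μL acetone) on the inner right ear; the left ear received acetone alone. After 3 h, rats were killed and 6 mm ear punches were taken and measured for thickness. Inhibition calculated relative to the croton-oil-only group; seven rats per group.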

Rattus norvegicus [10] = assay: Antiinflammatory activity in Sprague-Dawley rat assessed as inhibition of croton oil-induced ear edema at 10 mg/kg, ip administered 1 hr before croton oil challenge measured after 3 hrs post challenge relative to control; assay type: functional; summary of the method: as §3

Structure (SMILES): Cc1cc(=O)c2c(O)c([C@@H]3O[C@H](CO)[C@@H](O)[C@H](O)[C@H]3O)c(O)cc2o1 [BIFLORIN]
- Activity (RAW264.7 [1]): Non-Toxic
- inhibition (RAW264.7 [2]): Active
- inhibition (RAW264.7 [3]): Active
- inhibition at 60 µM (Peritoneal macrophage): 61.1%
- inhibition [4]: inactive
- inhibition [5]: Active
- inhibition [6]: Active
- inhibition [7]: Active
- inhibition (Mus musculus): Active
- inhibition in vivo at 10 mg/kg (Rattus norvegicus [8]): 48%
- inhibition in vivo at 5 mg/kg (Rattus norvegicus [9]): 33.4%
- inhibition in vivo at 10 mg/kg (Rattus norvegicus [10]): 44.5%
